Assay results as given in ChEMBL document CHEMBL3763086, “Salicylanilide N-monosubstituted carbamates: Synthesis and in vitro antimicrobial activity” (2016).

What was measured:
Assay type in all cases: functional
[1] = test system: Lichtheimia corymbifera; experiment: Antifungal activity against Absidia corymbifera 272 after 48 hrs by microbroth dilution method; settings: Lichtheimia corymbifera, 272, 48 h
[2] = test system: Klebsiella pneumoniae; experiment: Antibacterial activity against ESBL-positive Klebsiella pneumoniae J 14368/08 after 48 hrs by microbroth dilution method; settings: J 14368/08, 48 h
How it was run: (§1)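 Microbroth dilution modified per M07-A07 in Mueller-Hinton broth, pH 7.4 (±0.2). Inoculum in sterile water adjusted to 0.5 McFarland. MIC taken as growth reduction of at least 90% (IC90) versus control, read visually and at 540 nm after 24 and 48 h incubation in the dark.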

[3] = test system: Candida albicans; experiment: Antifungal activity against Candida albicans ATCC 44859 after 48 hrs by microbroth dilution method; settings: ATCC 44859, 48 h
[4] = test system: Nakaseomyces glabratus; experiment: Antifungal activity against Candida glabrata 20/I after 48 hrs by microbroth dilution method
[5] = test system: Trichosporon asahii; experiment: Antifungal activity against Trichosporon asahii 1188 after 24 hrs by microbroth dilution method; settings: Trichosporon asahii, 1188, 24 h
[6] = test system: Candida tropicalis; experiment: Antifungal activity against Candida tropicalis 156 after 48 hrs by microbroth dilution method; settings: Candida tropicalis, 156, 48 h
[7] = test system: Trichosporon asahii; experiment: Antifungal activity against Trichosporon asahii 1188 after 48 hrs by microbroth dilution method; settings: Trichosporon asahii, 1188, 48 h
[8] = test system: Nakaseomyces glabratus; experiment: Antifungal activity against Candida glabrata 20/I after 24 hrs by microbroth dilution method
[9] = test system: Pichia kudriavzevii; experiment: Antifungal activity against Candida krusei E28 after 24 hrs by microbroth dilution method; settings: E28, 24 h
[10] = test system: Staphylococcus epidermidis; experiment: Antibacterial activity against Staphylococcus epidermidis H 6966/08 after 24 hrs by microbroth dilution method; settings: H 6966/08, 24 h; how it was run: as §1
[11] = test system: Staphylococcus aureus; experiment: Antibacterial activity against Staphylococcus aureus CCM 4516/08 after 24 hrs by microbroth dilution method; settings: CCM 4516/08, 24 h; how it was run: as §1
[12] = test system: Klebsiella pneumoniae; experiment: Antibacterial activity against Klebsiella pneumoniae D 11750/08 after 48 hrs by microbroth dilution method; settings: D 11750/08, 48 h; how it was run: as §1
[13] = test system: Trichophyton mentagrophytes; experiment: Antifungal activity against Trichophyton mentagrophytes 445 after 120 hrs by microbroth dilution method; settings: Trichophyton mentagrophytes, 445, 120 h
[14] = test system: Klebsiella pneumoniae; experiment: Antibacterial activity against Klebsiella pneumoniae D 11750/08 after 24 hrs by microbroth dilution method; settings: D 11750/08, 24 h; how it was run: as §1
[15] = test system: Escherichia coli; experiment: Antibacterial activity against Escherichia coli CCM 4517 after 48 hrs by microbroth dilution method; settings: CCM 4517, 48 h; how it was run: as §1
[16] = test system: Escherichia coli; experiment: Antibacterial activity against Escherichia coli CCM 4517 after 24 hrs by microbroth dilution method; settings: CCM 4517, 24 h; how it was run: as §1
[17] = test system: Enterococcus sp.; experiment: Antibacterial activity against Enterococcus sp. J 14365/08 after 48 hrs by microbroth dilution method; settings: J 14365/08, 48 h; how it was run: as §1
[18] = test system: Candida albicans; experiment: Antifungal activity against Candida albicans ATCC 44859 after 24 hrs by microbroth dilution method; settings: ATCC 44859, 24 h
[19] = test system: Lichtheimia corymbifera; experiment: Antifungal activity against Absidia corymbifera 272 after 24 hrs by microbroth dilution method; settings: Lichtheimia corymbifera, 272, 24 h
[20] = test system: Staphylococcus aureus; experiment: Antibacterial activity against methicillin-resistant Staphylococcus aureus H 5996/08 after 48 hrs by microbroth dilution method; settings: H 5996/08, 48 h
How it was run: (§2)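 Microdilution broth method modified after M07-A07 in Mueller-Hinton broth adjusted to pH 7.4 (±0.2). Inoculum prepared in sterile water to 0.5 McFarland (1.5 × 10^8 CFU/mL). MIC taken as growth reduction versus control (IC95 per table header), read visually and spectrophotometrically at 540 nm after 24 and 48 h incubation in the dark.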

[21] = test system: Staphylococcus epidermidis; experiment: Antibacterial activity against Staphylococcus epidermidis H 6966/08 after 48 hrs by microbroth dilution method; settings: H 6966/08, 48 h; how it was run: as §1
[22] = test system: Staphylococcus aureus; experiment: Antibacterial activity against Staphylococcus aureus CCM 4516/08 after 48 hrs by microbroth dilution method; settings: CCM 4516/08, 48 h; how it was run: as §2
[23] = test system: Trichophyton mentagrophytes; experiment: Antifungal activity against Trichophyton mentagrophytes 445 after 72 hrs by microbroth dilution method; settings: Trichophyton mentagrophytes, 445, 72 h
[24] = test system: Enterococcus sp.; experiment: Antibacterial activity against Enterococcus sp. J 14365/08 after 24 hrs by microbroth dilution method; settings: J 14365/08, 24 h; how it was run: as §1
[25] = test system: Klebsiella pneumoniae; experiment: Antibacterial activity against ESBL-positive Klebsiella pneumoniae J 14368/08 after 24 hrs by microbroth dilution method; settings: J 14368/08, 24 h; how it was run: as §1
[26] = test system: Staphylococcus aureus; experiment: Antibacterial activity against methicillin-resistant Staphylococcus aureus H 5996/08 after 24 hrs by microbroth dilution method; settings: H 5996/08, 24 h; how it was run: as §2
[27] = test system: Pichia kudriavzevii; experiment: Antifungal activity against Candida krusei E28 after 48 hrs by microbroth dilution method; settings: E28, 48 h
[28] = test system: Candida tropicalis; experiment: Antifungal activity against Candida tropicalis 156 after 24 hrs by microbroth dilution method; settings: Candida tropicalis, 156, 24 h

Measured: MIC

O=C(Nc1ccccc1)Oc1ccc(Cl)cc1C(=O)Nc1ccc(Cl)cc1
31.2 µM: [10] | [11] | [20] | [21] | [22] | [26]
1.95 µM: [13] | [23]
500 µM: [12] | [14] | [15] | [16] | [17] | [24]
62.5 µM: [2] | [5] | [7] | [9] | [25] | [27]
> 125 µM: all other assays above

O=C(NC12CC3CC(CC(C3)C1)C2)Oc1ccc(Cl)cc1C(=O)Nc1ccc(Cl)cc1
3.9 µM: [10] | [11] | [13] | [21] | [23] | [26]
250 µM: [6] | [17] | [24] | [28]
15.6 µM: [22]
62.5 µM: [2] | [25]
125 µM: [9] | [27]
31.2 µM: [5] | [7] | [20]
> 250 µM: all other assays above

O=C(NCCc1ccccc1)Oc1ccc(Cl)cc1C(=O)Nc1ccc(Cl)cc1
1.95 µM: [13] | [23]
3.9 µM: [10] | [11] | [26]
125 µM: [16]
500 µM: [12] | [14] | [15] | [17] | [24]
15.6 µM: [20] | [21] | [22]
31.2 µM: [2] | [25]
> 500 µM: all other assays above

O=C(Nc1ccccc1)Oc1ccc(Cl)cc1C(=O)Nc1ccc(Br)cc1
250 µM: [9] | [27]
3.9 µM: [13] | [23]
≤ 0.49 µM: [10] | [11] | [26]
500 µM: [17] | [24]
125 µM: [4] | [5] | [7] | [8]
0.98 µM: [20] | [21] | [22]
> 500 µM: all other assays above

O=C(NCc1ccccc1)Oc1ccc(Cl)cc1C(=O)Nc1ccc(Cl)cc1
3.9 µM: [10] | [11] | [21]
125 µM: [2] | [12] | [14]
62.5 µM: [9] | [25] | [27]
7.81 µM: [26]
1.95 µM: [13] | [23]
15.6 µM: [5] | [7] | [20] | [22]
> 125 µM: all other assays above

O=C(NC1CCCCC1)Oc1ccc(Cl)cc1C(=O)Nc1ccc(Br)cc1
> 500 µM: [2] | [12] | [14] | [15] | [16] | [25]
62.5 µM: [5] | [7]
0.98 µM: [21] | [22]
1.95 µM: [13] | [20] | [23]
500 µM: [17] | [24]
≤ 0.49 µM: [10] | [11] | [26]
> 125 µM: all other assays above
